Many of the other results were omitted from the sample, so hits are more common in it than they were.
MPTP inh = permeability transition pore inhibition; isolated mouse mitochondria, Ca2+ swelling absorbance, 30 min; inhibition, % at 10 µM; 360,000 compounds, 1.4% hits;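 active = inhibition of 50% or more, scaled per plate between neutral and stimulator controls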
DTT redox prof = compounds producing H2O2 with reducing agent – biochemical, NIH compound library profiling, artefact control for MLSCN library redox annotation, primary screen. 200,000 compounds, 0.03% hits. DTT-dependent redox cycling H2O2, phenol red/HRP absorbance; 100% = 100 µM peroxide control, 0% = buffer. activation, % at 10 µM. AID 878;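 active = activation of at least 50% relative to the plate's high and low controls in the primary single-dose screen; inactive = activation below 50%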;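 also: compound incubated with DTT at 0.8 mM final as the reducing agent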
T cruzi repl = T. cruzi replication inhibition; T. cruzi beta-gal in NIH3T3, luminescence, 90 h; inhibition, % (no concentration beside the values); 300,000 compounds, 1.4% hits;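 active = mean inhibition across valid replicates above about 55%, limit read from the data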;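 also: signal also drops with host cell toxicity which is not excluded here; higher percent means less beta-gal luminescence so fewer parasites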
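Assay system: NIH/3T3 fibroblasts plus reporter T. cruzi. Amount: NIH/3T3 cells, 5,000 per well. Buffer or medium: DMEM, 2% fetal bovine serum. Doses: compound pinned at 50 nL/well, DMSO. Schedule: ≥90 h infection period, 3 h prior cell attachment. Signal: luminescent β-galactosidase signal after 60 min lysis. Read-out: parasite load inhibition, %.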
Hep lipid drop = hepatic lipid droplet formation modulation; AML12 mouse hepatocytes, oleate lipid droplets, BODIPY imaging; 240,000 compounds, 0.4% hits; inhibition, % at 6.5 µM; AID 1656;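 active = lipid droplet intensity inhibited by at least 50%, with more than 500 cells counted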
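Assay system: AML12 hepatocytes (mouse); Probe or stimulus: oleic acid at 100 µM to induce lipid droplet formation; Dosing: compound at 6.5 µM only; Schedule: compound with oleate, overnight; Detection: fluorescence imaging, 20x objective, two fields per well; Measure: % inhibition of lipid droplet signal.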
L major viab = reduces viability of Leishmania major promastigotes; resazurin fluorescence viability; inhibition, % at 10 µM; 200,000 compounds, 9% hits; in the data active = inhibition above about 50%;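 also: promastigotes grown with compound for 44 hours at 28 °C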
MPTP counter = membrane potential counter-screen of mitochondrial pore inhibitors. shares compounds with MPTP inh. isolated mitochondria, Rhodamine 123 fluorescence. inhibition, % at 10 µM. 5,000 compounds, 78% hits; in the data active = inhibition above about 22%
MPTP abs DR = MPTP inhibition, dose response swelling confirmation; shares compounds with MPTP inh; isolated mitochondria swelling, absorbance; IC50, µM; 780 compounds, 58% hits; AID 651561; in the data active = IC50 below about 20 µM
MPTP cs DR = MPTP inhibitor counter-screen activity, dose response; AID 651564; isolated mitochondria counterscreen, fluorescence read-out; IC50, µM; shares compounds with MPTP inh; 780 compounds, 49% hits; in the data active = IC50 below about 80 µM
Of the large screens only hits and unclear results are named; the others gave an inactive call (follow-up assays come after a bar, where shown).

CN(c1ccccc1)S(=O)(=O)c1cccc(NC(=O)c2ccc(Cl)c([N+](=O)[O-])c2)c1	MPTP inh 95 (no result: DTT redox prof, T cruzi repl, Hep lipid drop, L major viab) | MPTP counter 84
c1ccc2c(c1)CCN(c1ncnc3c1[nH]c1ccccc13)C2	MPTP inh 99 (no result: DTT redox prof, L major viab) | MPTP counter 101
CCC(C)c1ccc2oc(-c3ccc(NC(=O)Cn4cnc5c(=O)n(C)c(=O)n(C)c54)cc3)nc2c1 (stereo not drawn)	MPTP inh 84.1 | MPTP counter inactive | MPTP abs DR inactive | MPTP cs DR 41.4
CN(C)S(=O)(=O)c1cc(NC(=O)CSc2nn(-c3ccc(Cl)cc3)c(=S)s2)ccc1Cl	MPTP inh 70, L major viab 93 | MPTP counter 81
CCc1nnc(NC(=O)c2cccc(S(=O)(=O)N(C)c3ccccc3)c2)s1	none
CC1OC2(OC1C)C(=O)Nc1ccccc12 (stereo not drawn)	MPTP inh active | MPTP counter inactive | MPTP abs DR inactive | MPTP cs DR inactive
CCCc1ccc(Oc2cn[nH]c2-c2ccc(O)cc2O)cc1	MPTP inh 64, L major viab 95 (no result: Hep lipid drop) | MPTP counter 39
N=c1c2c(-c3ccccc3)c(-c3ccccc3)n(Cc3ccco3)c2ncn1CCO	MPTP inh 81, L major viab 100 | MPTP counter inactive
Cc1ccc(N/N=C(\C#N)C(N)=S)cc1C	MPTP inh 67, L major viab 50 | MPTP counter 89
COc1ccc(C)cc1NCc1cc(=O)oc2cc(-c3ccccc3)c(O)cc12	MPTP inh 94 | MPTP counter 57
CN(CCOc1ccc(Br)cc1)CC(O)COc1ccc(C#N)cc1 (stereo not drawn)	none (no result: DTT redox prof, L major viab)
COc1ccc(NC(=S)N(Cc2cccnc2)Cc2cc3cc(OC)c(OC)cc3[nH]c2=O)cc1	none
Cc1cc(C(=O)CSc2nc(N)cc(=O)[nH]2)c(C)n1-c1ccc(OC(F)F)cc1	MPTP inh 98, L major viab 98 | MPTP counter 89
CCOC(=O)c1sc(NC(=O)Nc2ccccc2F)nc1C	MPTP inh 58 | MPTP counter 68
CSc1nc(N)nc(SCC(=O)Nc2cccc(F)c2)c1C#N	MPTP inh 93 | MPTP counter 87
CCOc1ccc(NC(=O)C(CC)NC(=O)c2ccccc2CO)cc1 (stereo not drawn)	none
CC(=O)Nc1ccc(N=NN2CCOCC2)cc1	none
CN(C)CCOc1ccccc1-c1ccccc1	none
CCOc1ccc(NC(=O)NN2C(C)CCCC2C)cc1 (stereo not drawn)	none (no result: DTT redox prof, L major viab)
COc1ccc(C2=CC(=O)N(Nc3ccccc3)C2=O)cc1	MPTP inh 61 | MPTP counter inactive
CCN(CC)S(=O)(=O)c1ccc(C)c(NC(=S)Nc2cccc(S(=O)(=O)N3CCCCCC3)c2)c1	MPTP inh 76, L major viab 92 | MPTP counter 78
Cc1ccc(C)c(OCCC(=O)OCc2csc(CC(=O)Nc3ccccc3C)n2)c1	none (no result: DTT redox prof, T cruzi repl, Hep lipid drop, L major viab)
Cc1ccc(C(C)C)c(OCCNC(=O)c2cncc(Br)c2)c1	none (no result: Hep lipid drop)
COc1ccccc1NC(=O)CN1CCN(c2ccccc2OC)CC1	none
Cc1cnc(-c2nc3ccccc3n2C(C(=O)NC(C)(C)C)c2ccncc2)cn1 (stereo not drawn)	none (no result: DTT redox prof, T cruzi repl, Hep lipid drop, L major viab)
O=C(NNS(=O)(=O)c1ccc(F)cc1)C1CC(c2cccnc2)=NO1 (stereo not drawn)	none
CCC1Sc2ccc(S(=O)(=O)Nc3ccc(OC)c(OC)c3)cc2NC1=O (stereo not drawn)	MPTP inh 95 (no result: DTT redox prof, L major viab) | MPTP counter 87
CCOC(=O)[C@]12CCCC=C1N(CCC1=CCCCC1)C(=O)[C@H](CC(=O)NCc1ccccc1)C2	none (no result: DTT redox prof, T cruzi repl, Hep lipid drop, L major viab)
O=C1CCCN2N=C(SCC(=O)Nc3cccc(F)c3)SC2=N1	MPTP inh 50 (no result: DTT redox prof, Hep lipid drop, L major viab) | MPTP counter inactive | MPTP abs DR inactive | MPTP cs DR 38
CC(C)(C)OC(=O)COc1ccc(/C=N/NC(=O)CN2CCCCC2)cc1	none (no result: DTT redox prof, L major viab)
CCCCN=c1scc(-c2ccc3c(c2)NC(=O)CO3)n1N=C1CCCC1	none
O=C(N=Nc1c(O)n(Cc2ccccc2)c2ccccc12)c1cc2ccccc2cc1O	none
CC(C)c1ccc(NC(=S)Nc2ccc(OC(F)(F)F)cc2)cc1	MPTP inh 90 | MPTP counter 90
Cc1cccc(C)c1NC(=O)C1(C)CN(S(C)(=O)=O)CC(=O)N1CCc1c[nH]c2ccccc12 (stereo not drawn)	none (no result: DTT redox prof, T cruzi repl, Hep lipid drop, L major viab)
CC(C)c1ccc(NC(=O)c2snc3ccc(Cl)cc23)cc1	MPTP inh 74 | MPTP counter 74
C=CCN(CC=C)C(=O)c1c(OC)cccc1OC	none
COc1ccccc1N(C)S(=O)(=O)c1ccc(C(=O)OCC(=O)NCc2ccco2)cc1	MPTP inh 51 (no result: Hep lipid drop) | MPTP counter inactive | MPTP abs DR inactive | MPTP cs DR inactive
Cc1onc(-c2ccccc2)c1C(=O)NNC(=S)NC(=O)c1ccc(Cl)cc1Cl	MPTP inh 104 | MPTP counter 33
C/C(=N\OCC(=O)OCC(=O)NC(=O)c1ccccc1)c1ccc2c(c1)OCO2	none (no result: DTT redox prof, Hep lipid drop, L major viab)
COc1ccccc1NC(=O)Nc1nc(CC(=O)N2CCN(c3ccccc3F)CC2)cs1	none (no result: DTT redox prof, Hep lipid drop, L major viab)
CCC(C)(C)NC(=O)CN(CCc1cccc(C)c1)C(=O)c1csnn1	none
Cc1cc(C)c(C(=O)Nc2ccc(Br)c(C(F)(F)F)c2)c(C)c1	MPTP inh 58, L major viab 98 (no result: DTT redox prof) | MPTP counter 83
COc1ccc(NC(=O)CN2C(=O)COc3ccc(S(=O)(=O)N4CCCCCC4)cc32)cc1	none (no result: DTT redox prof, L major viab)
CC1=CC(=O)C(C(C)C)=C/C1=N/OS(=O)(=O)c1ccccc1	MPTP inh 96 (no result: DTT redox prof, L major viab) | MPTP counter 92
O=C(NC(=S)NNC(=O)c1ccc(Cl)cc1Cl)c1cccnc1	none
Cc1nc2ccccc2n1Cc1ccc(Br)cc1	MPTP inh 93 (no result: DTT redox prof, Hep lipid drop, L major viab) | MPTP counter 96
Cc1ccnc(Nc2nc(-c3c(C)nc4sccn34)cs2)c1	MPTP inh 63 | MPTP counter 21
Cc1csc2c(N3CCN(C(=O)Nc4ccc(OC(F)(F)F)cc4)CC3)ncnc12	MPTP inh 89 (no result: DTT redox prof, L major viab) | MPTP counter 72
COc1cccc(COc2cc3ccccc3nc2C)c1	MPTP inh 97 (no result: Hep lipid drop) | MPTP counter 94

Screening results from PubChem BioAssay.
